The values below come from publication PMC6796888 (ACS Omega, 2019).

≈ marks a conversion by molar mass, not a printed value.

The test system of one assay is E. coli. The experiment in a line: Synergistic assay with ciprofloxacin. Format: cell-based, Escherichia coli. The conditions noted are these: E. coli; 4l combined with CIP.
The subject of another assay is S. typhimurium. The experiment in a line: Synergistic assay with ciprofloxacin. Format: cell-based, Salmonella typhimurium.
For the next assay, the system named is S. pneumoniae. The experiment in a line: Synergistic assay with ciprofloxacin. Format: cell-based, Streptococcus pneumoniae.
For a further assay, the system named is E. faecalis. The experiment in a line: Synergistic assay with ciprofloxacin. Format: cell-based, Enterococcus faecalis.
The next assay concerns P. aeruginosa. The experiment in a line: Synergistic assay with ciprofloxacin. Particulars: P. aeruginosa; 4l combined with CIP. Format: cell-based.
Assay [1] concerns P. auroginosa MTCC 2453. The experiment in a line: In vitro screening, % growth inhibition at 250 μg/mL. Format: cell-based, Pseudomonas auroginosa. Particulars: for inhibition at 250 µg/mL: Pseudomonas, MTCC2453, 24 h, read-out: % inhibition at 250 μg/mL. The method in brief: (§1)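 Test compounds dissolved in DMSO and diluted in test medium. Mid-log cultures diluted in nutrient broth to McFarland standard and treated with 250 μg/mL in 96-well plates, 37 °C, 160 rpm, 24 h. Growth read as OD at 580 nm; % inhibition calculated from absorbance against untreated growth. Run twice on different occasions.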

The subject of another assay is E. faecalis MTCC 439. Described as above. Format: cell-based, Enterococcus faecalis. The conditions noted are these: Enterococcus faecalis, MTCC439, 24 h, read-out: % inhibition at 250 μg/mL. The method in brief: as §1
The subject of another assay is E. coli ATCC 25922. The assay is described as above. Format: cell-based, Escherichia coli. The conditions noted are these: Escherichia coli, ATCC25922, 24 h, read-out: % inhibition at 250 μg/mL. The method, boiled down:
as §1

Another assay concerns S. pneumoniae MTCC 655. The description is as above. The conditions noted are these: Streptococcus pneumoniae, MTCC655, 24 h, read-out: % inhibition at 250 μg/mL. Format: cell-based, Streptococcus pneumoniae. The method, boiled down:
as §1

The test system of assay [2] is P. auroginosa MTCC 2453. The experiment in a line: MIC by broth microdilution. The conditions noted are these: Pseudomonas, MTCC2453. Format: cell-based, Pseudomonas auroginosa.

For orientation: MIC means the least concentration at which growth counts as inhibited. As for `O=C(O)c1cn(C2CC2)c2cc(N3CCNCC3)c(F)cc2c1=O` [CIP, ciprofloxacin, reference compound], the MIC in combination in the assay with E. coli is 0.125 µg/mL; in the assay with S. typhimurium (S. typhimurium, 4l combined with CIP), 0.25 µg/mL; with S. pneumoniae (S. pneumoniae, 4l combined with CIP) it was 0.0625 µg/mL; in the assay on E. faecalis (E. faecalis, 4l combined with CIP), 0.0625 µg/mL; in the assay on P. aeruginosa, 0.5 µg/mL. Also, the MIC in the assay with S. typhimurium (Salmonella enterica, TYPHIMURIUM, read-out: MIC alone) is 0.25 µg/mL; with S. pneumoniae (Streptococcus pneumoniae, read-out: MIC alone), 0.25 µg/mL; with E. faecalis (Enterococcus faecalis, read-out: MIC alone) it was 0.25 µg/mL.
In the case of `CNC1=C([N+](=O)[O-])C2(C(=O)Nc3ccccc32)C2=C(CC(C)(C)CC2=O)O1` (centres unmarked) [Compound 4a, 7,7-Dimethyl-2-(methylamino)-3-nitro-7,8-dihydrospiro[chromene-4,3′-indoline]-2′,5(6 H)-dione], the inhibition at 250 µg/mL came to 37.3% in the assay on P. auroginosa MTCC 2453 [1], 41.5% in the assay on E. faecalis MTCC 439, 43.2% with E. coli ATCC 25922 and 29.7% with S. pneumoniae MTCC 655.
For `CNC1=C([N+](=O)[O-])C2(C(=O)Nc3ccc(Cl)cc32)C2=C(CC(C)(C)CC2=O)O1` (centres unmarked) [Compound 4b] the same measures were 18%, 31.9%, 43.2% and 21.3%.
As to `CNC1=C([N+](=O)[O-])C2(C(=O)Nc3ccc(Br)cc32)C2=C(CC(C)(C)CC2=O)O1` (centres unmarked) [Compound 4c], in the assay with P. auroginosa MTCC 2453 [2], the MIC stood at 250 µg/mL (≈ 558 µM). Also, in the assay on P. auroginosa MTCC 2453 [1] (P. auroginosa MTCC 2453, 250 μg/mL, 24 h), the “% inhibition at 250 μg/mL” value was “complete growth inhibition”. The inhibition at 250 µg/mL amounted to 100% in the assay with P. auroginosa MTCC 2453 [1], 38.1% in the assay on E. faecalis MTCC 439, 40.7% with E. coli ATCC 25922 and 21.5% in the assay on S. pneumoniae MTCC 655.
Consider `CNC1=C([N+](=O)[O-])C2(C(=O)Nc3ccc([N+](=O)[O-])cc32)C2=C(CC(C)(C)CC2=O)O1` (centres unmarked) [Compound 4d], for which the inhibition at 250 µg/mL in the assay on P. auroginosa MTCC 2453 [1] was 52.5%; in the assay on E. faecalis MTCC 439, 30.4%; with E. coli ATCC 25922, 36.1%; in the assay on S. pneumoniae MTCC 655, 23.2%.
As for `CNC1=C([N+](=O)[O-])C2(C(=O)Nc3ccccc32)c2c(c3ccccc3oc2=O)O1` (centres unmarked) [Compound 4i], the inhibition at 250 µg/mL came out at 6.58% in the assay on P. auroginosa MTCC 2453 [1], 7.5% with E. faecalis MTCC 439, 15.4% with E. coli ATCC 25922 and 1.96% in the assay on S. pneumoniae MTCC 655.
Turning to `CNC1=C([N+](=O)[O-])C2(C(=O)Nc3ccc(Cl)cc32)c2c(c3ccccc3oc2=O)O1` (centres unmarked) [Compound 4j], the inhibition at 250 µg/mL in the assay with P. auroginosa MTCC 2453 [1] turned out to be 23.1%; in the assay with E. faecalis MTCC 439, 27.2%; in the assay on E. coli ATCC 25922, 45.8%; in the assay on S. pneumoniae MTCC 655 it was 27.8%.
For `CNC1=C([N+](=O)[O-])C2(C(=O)Nc3ccc(Br)cc32)c2c(c3ccccc3oc2=O)O1` (centres unmarked) [Compound 4k] the same measures were 4.61%, 18.1%, 32% and 19.7%.
